≈ marks a conversion by molar mass, not a printed value.
What was measured:
Format in all cases: functional
[1] = Antibacterial activity in mice after intraperitoneal administration with 0.5 mL of Escherichia coli Vogel inoculum; conditions: sc
Summary of the method: (§1)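 Female ICR mice (18-20 g) infected intraperitoneally with 0.5 mL of E. coli Vogel (grown in brain heart infusion broth, suspended in saline) at 1.9×10^7 cells/mL. Compound as free acid dissolved in dilute NaOH and diluted with water, given once (0.5 mL) sc or po at 0.5 h postinfection. Groups of 10 mice at four or five dose levels, with nonmedicated controls. Deaths recorded daily for 7 days; PD50 by probit analysis.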

Escherichia coli = assay: In vitro minimum inhibitory concentration against growth of Escherichia coli Vogel
Summary of the method: (§2)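 Tube serial dilution. Cultures grown overnight at 37 °C in tryptose phosphate broth or brain heart infusion broth. Compound stock of 1000 μg/mL (as free acid) made in minimal 0.5 N NaOH, then diluted in distilled water. Dilutions were mixed 1:1 with culture to a final 1×10^5 cells/mL and incubated 18–20 h at 37 °C. MIC = lowest concentration with no visible growth.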

Klebsiella pneumoniae = assay: In vitro minimum inhibitory concentration against growth of Klebsiella pneumoniae strain 39645
Summary of the method: (§3)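 Tube serial dilution. Stocks at 1000 μg/mL (free acid) were made in minimal 0.5 N NaOH and diluted in distilled water. Cultures were grown overnight at 37 °C in tryptose phosphate or brain heart infusion broth. Final inoculum was 1×10^5 cells/mL, incubated 18–20 h at 37 °C. MIC was the lowest concentration preventing visible growth.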

Staphylococcus aureus = assay: In vitro minimum inhibitory concentration against growth of Staphylococcus aureus Smith; summary of the method: as §3
Pseudomonas aeruginosa = assay: In vitro minimum inhibitory concentration against growth of Pseudomonas aeruginosa MGH-2; summary of the method: as §2
Mus musculus = assay: Compound was evaluated for antibacterial activity in mice after peroral administration with 0.5 mL of Escherichia coli Vogel inoculum; conditions: po, read-out: PD50; summary of the method: as §1

SMILES	PD50 [1]	MIC (Escherichia coli)	MIC (Klebsiella pneumoniae)	MIC (Staphylococcus aureus)	MIC (Pseudomonas aeruginosa)	ED50 (Mus musculus)
CN1CCN(c2cc3c(cc2F)c(=O)c(C(=O)O)cn3N)CC1	2.9 mg/kg	1.95 µg/mL (≈ 6.09 µM)				
CCNn1cc(C(=O)O)c(=O)c2cc(F)c(N3CCN(C)CC3)cc21		0.5 µg/mL (≈ 1.44 µM)				
CNn1cc(C(=O)O)c(=O)c2cc(F)c(N3CCN(C(C)C)CC3)cc21	1.5 mg/kg	0.5 µg/mL (≈ 1.38 µM)				
CNn1cc(C(=O)O)c(=O)c2cc(F)c(N3CCC(O)C3)cc21 (configuration not stated)		1 µg/mL (≈ 3.11 µM)				
CNn1cc(C(=O)O)c(=O)c2cc(F)c(N3CCSCC3)cc21		0.5 µg/mL (≈ 1.48 µM)				
C=CCNn1cc(C(=O)O)c(=O)c2cc(F)c(N3CCN(C)CC3)cc21	19 mg/kg	1 µg/mL (≈ 2.77 µM)				
CNn1cc(C(=O)O)c(=O)c2cc(F)c(N3CCCC3)cc21		1 µg/mL (≈ 3.28 µM)				
CCOC(=O)c1cn(NC)c2cc(N3CCN(C)CC3)c(F)cc2c1=O.CS(=O)(=O)O		62.5 µg/mL				
CCCNn1cc(C(=O)O)c(=O)c2cc(F)c(N3CCN(C)CC3)cc21	33 mg/kg	1.95 µg/mL (≈ 5.38 µM)				
CN1CCN(c2cc3c(cc2F)c(=O)c(C(=O)O)cn3N(C)C)CC1	1.6 mg/kg	0.5 µg/mL (≈ 1.44 µM)				
CNn1cc(C(=O)O)c(=O)c2cc(F)c(N3CCOCC3)cc21	16.6 mg/kg	0.5 µg/mL (≈ 1.56 µM)				
CNn1cc(C(=O)O)c(=O)c2cc(F)c(N3CCC(O)CC3)cc21		1.95 µg/mL (≈ 5.82 µM)				
CNn1cc(C(=O)O)c(=O)c2cc(F)c(N3CCCC(O)C3)cc21 (configuration not stated)	41 mg/kg					
CNn1cc(C(=O)O)c(=O)c2cc(F)c(N3CCN(C(C)=O)CC3)cc21	109 mg/kg	15.6 µg/mL (≈ 43.1 µM)				
CNn1cc(C(=O)O)c(=O)c2cc(F)c(N3CC[N+](C)([O-])CC3)cc21	9.4 mg/kg	15.6 µg/mL (≈ 44.5 µM)				
CCN1CCN(c2cc3c(cc2F)c(=O)c(C(=O)O)cn3NC)CC1		0.5 µg/mL (≈ 1.44 µM)				
CCCN1CCN(c2cc3c(cc2F)c(=O)c(C(=O)O)cn3NC)CC1	14.2 mg/kg	0.25 µg/mL (≈ 0.69 µM)				
CNn1cc(C(=O)O)c(=O)c2cc(F)c(N3CCNCC3)cc21	0.3 mg/kg	1 µg/mL (≈ 3.12 µM)	1 µg/mL (≈ 3.12 µM)	1.95 µg/mL (≈ 6.09 µM)	1 µg/mL (≈ 3.12 µM)	6.4 mg/kg
CNn1cc(C(=O)O)c(=O)c2cc(F)c(N3CCCNCC3)cc21.Cl	2.8 mg/kg					
CNn1cc(C(=O)O)c(=O)c2cc(F)c(N3CCCN(C)CC3)cc21.Cl	5.5 mg/kg	1.95 µg/mL				
CNn1cc(C(=O)O)c(=O)c2cc(F)c(N3CCN(C)CC3)cc21 [AMIFLOXACIN]		0.25 µg/mL (≈ 0.748 µM)	0.25 µg/mL (≈ 0.748 µM)	1 µg/mL (≈ 2.99 µM)	1 µg/mL (≈ 2.99 µM)	1 mg/kg
CCn1cc(C(=O)O)c(=O)c2cc(F)c(N3CCNCC3)cc21 [NORFLOXACIN]	0.3 mg/kg	0.5 µg/mL (≈ 1.57 µM)	0.5 µg/mL (≈ 1.57 µM)	1.95 µg/mL (≈ 6.11 µM)	1 µg/mL (≈ 3.13 µM)	5.9 mg/kg
CCn1cc(C(=O)O)c(=O)c2cc(F)c(N3CCN(C)CC3)cc21 [PEFLOXACIN]	0.5 mg/kg	0.25 µg/mL (≈ 0.75 µM)	0.5 µg/mL (≈ 1.5 µM)	1 µg/mL (≈ 3 µM)	1 µg/mL (≈ 3 µM)	1.1 mg/kg
